ChEMBL document CHEMBL1143198, “Potent, nonpeptide inhibitors of human mast cell tryptase. Synthesis and biological evaluation of novel spirocyclic piperidine amide derivatives” (Bioorg Med Chem Lett, 2008)
Calls of active or inactive are those of the source. The calls are words filed in the database; no cut-off is given here.

Legend:
[1] = Inhibition of human lung beta tryptase by chromogenic assay
Trypsin = Trypsin (Homo sapiens, UniProt P07477+P07478+P35030); assay: Inhibition of human trypsin by chromogenic assay; format: protein assay
Cytochrome P450 2C19 = Cytochrome P450 2C19 (Homo sapiens, UniProt P33261); assay: Inhibition of human CYP2C19; format: ADME
Method in brief: (§1)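 IC50 for cytochrome P450 isozyme inhibition was measured in isolated human liver microsomes.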

[2] = Oral bioavailability in dog; format: ADME, organism-based, Canis lupus familiaris; conditions: in vivo
Cytochrome P450 1A2 = Cytochrome P450 1A2 (Homo sapiens, UniProt P05177); assay: Inhibition of human CYP1A2; format: ADME
Method in brief: as §1

Cytochrome P450 2D6 = Cytochrome P450 2D6 (Homo sapiens, UniProt P10635); assay: Inhibition of human CYP2D6; format: ADME
Method in brief: as §1

Cytochrome P450 3A4 = Cytochrome P450 3A4 (Homo sapiens, UniProt P08684); assay: Inhibition of human CYP3A4; format: ADME
Method in brief: as §1

Cytochrome P450 2C9 = Cytochrome P450 2C9 (Homo sapiens, UniProt P11712); assay: Inhibition of human CYP2C9; format: ADME
Method in brief: as §1

[3] = Cmax in orally dosed rat; format: ADME, organism-based; set-up: route oral; conditions: in vivo, po
[4] = target: Amine oxidase [flavin-containing] B (Homo sapiens, UniProt P27338); assay: Inhibition of monoamine oxidase B
[5] = Half life in orally dosed rat; format: ADME, organism-based; conditions: in vivo, po
[6] = Metabolic stability in human liver microsomes after 60 mins; format: ADME, Microsome; conditions: read-out: Stability
[7] = target: Amine oxidase [flavin-containing] A (Homo sapiens, UniProt P21397); assay: Inhibition of monoamine oxidase A
Canis familiaris = assay: Volume of distribution in orally dosed dog; format: ADME, organism-based, Canis lupus familiaris; conditions: in vivo, po
Rattus norvegicus = assay: Volume of distribution in orally dosed rat; format: ADME, organism-based; conditions: in vivo, po
[8] = Half life in orally dosed dog; format: ADME, organism-based, Canis lupus familiaris; conditions: in vivo, po
[9] = Oral bioavailability in rat; format: ADME, organism-based; conditions: in vivo
[10] = Cmax in orally dosed dog; format: ADME, organism-based, Canis lupus familiaris; set-up: route oral; conditions: in vivo, po
[11] = Metabolic stability in human liver microsomes assessed as half life; format: ADME, Microsome
monoamine oxidase B = assay: Stability in presence of monoamine oxidase B after 30 mins; format: ADME; conditions: read-out: Stability
Method in brief: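 The compound was tested as an MAO-B substrate, with parent remaining measured at 30 min. Benzylamine was run as a reference substrate.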

Cavia porcellus [12] = assay: Antiinflammatory activity in ovalbumin-sensitized guinea pig asthma model assessed as increase in dynamic lung compliance at 20 mg/kg, po BID for 3 days relative to control; format: functional
Method in brief: (§2)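 Ovalbumin-sensitized guinea pigs received the benzoate salt orally at 20 mg/kg twice daily for 3 days, then once on Day 4 at 2 h before ovalbumin challenge.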

Cavia porcellus [13] = assay: Antiinflammatory activity in ovalbumin-sensitized guinea pig asthma model assessed as reduction in total lung resistance at 20 mg/kg, po BID for 3 days relative to control; format: functional; set-up: scale not given: the % may be the effect or the level left
Method in brief: as §2

Plasma = assay: Drug level in sheep plasma; format: ADME, cell-free, Ovis aries
Cavia porcellus [14] = assay: Antiinflammatory activity in ovalbumin-sensitized guinea pig asthma model assessed as reduction in total WBC cell count at 20 mg/kg, po BID for 3 days relative to control; format: functional; set-up: scale not given: the % may be the effect or the level left
Method in brief: as §2

Homo sapiens [15] = species on record: Homo sapiens; assay: Ratio of IC50 for human trypsin to IC50 for human tryptase
Method in brief: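 Human lung β-tryptase: 1 nM, H-D-HHT-Ala-Arg-pNA 500 µM, Tris/Hepes/NaCl/PEG buffer, pH 7.4. Human pancreatic trypsin: 1.8 nM, N-α-Z-D-Arg-Gly-Arg-pNA 60 µM, 200 mM NaCl, 50 mM Hepes, 0.5% octyl glucoside, pH 7.4.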

Ovis aries [16] = assay: Antiinflammatory activity in Ascaris suum-sensitized sheep asthma model assessed as blockade of late-phase airway response at 30 mg/kg, po BID after 8 hrs; format: functional, organism-based; set-up: dose 30 mg/kg
Method in brief: (§3)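 Conscious, antigen-sensitized allergic sheep were dosed by oral gavage with the benzoate salt at 30 mg/kg twice on Day 1, and on Day 2 at 2 h before antigen challenge. Airway resistance (SR_L) was monitored for 8 h after challenge: early phase 0–4 h, late phase 4–8 h. Airway hyper-reactivity to carbachol (PC₄₀₀) was measured at 24 h.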

[17] = target: Plasminogen (Homo sapiens) (UniProt P00747); assay: Inhibition of plasmin at 10 uM
[18] = target: Neutrophil elastase (Homo sapiens) (UniProt P08246); assay: Inhibition of human leukocyte elastase at 10 uM
[19] = target: Tissue-type plasminogen activator (Homo sapiens) (UniProt P00750); assay: Inhibition of tPA at 10 uM
[20] = target: Prothrombin (Homo sapiens) (UniProt P00734); assay: Inhibition of thrombin at 10 uM
Ovis aries [21] = assay: Antiinflammatory activity in Ascaris suum-sensitized sheep asthma model assessed as increase in airway hyperactivity at 30 mg/kg, po BID after 24 hrs relative to carbachol; format: functional, organism-based; set-up: dose 30 mg/kg
Method in brief: as §3

[22] = target: Plasma kallikrein (Homo sapiens) (UniProt P03952); assay: Inhibition of kallikrein at 10 uM
[23] = target: Coagulation factor X (Homo sapiens) (UniProt P00742); assay: Inhibition of factor 10a at 50 uM
[24] = Inhibition of streptokinase at 10 uM
Chymase (Homo sapiens) = Chymase (Homo sapiens) (UniProt P23946); assay: Inhibition of chymase at 50 uM
[25] = target: Cathepsin G (Homo sapiens) (UniProt P08311); assay: Inhibition of cathepsin G at 50 uM
Ovis aries [26] = assay: Antiinflammatory activity in Ascaris suum-sensitized sheep asthma model assessed as blockade of early-phase airway response at 30 mg/kg, po BID after 8 hrs; format: functional, organism-based; set-up: dose 30 mg/kg
Method in brief: as §3

[27] = target: Urokinase-type plasminogen activator (Homo sapiens) (UniProt P00749); assay: Inhibition of uPA at 10 uM
[28] = Inhibition of chymotrypsin at 10 uM
[29] = target: Coagulation factor VII (Homo sapiens) (UniProt P08709); assay: Inhibition of factor 7a at 10 uM
Homo sapiens [30] = species on record: Homo sapiens; assay: Inhibition of human recombinant beta tryptase at 50 uM by chromogenic assay; conditions: in the assay text read “human lung beta tryptase” for “human recombinant beta tryptase”
Method in brief: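 A405 followed for 15 min at 22 °C after enzyme addition. Percent inhibition at 50 µM compared initial velocities with and without inhibitor.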

Sequence of Cathepsin G (Homo sapiens) (P08311 whole entry): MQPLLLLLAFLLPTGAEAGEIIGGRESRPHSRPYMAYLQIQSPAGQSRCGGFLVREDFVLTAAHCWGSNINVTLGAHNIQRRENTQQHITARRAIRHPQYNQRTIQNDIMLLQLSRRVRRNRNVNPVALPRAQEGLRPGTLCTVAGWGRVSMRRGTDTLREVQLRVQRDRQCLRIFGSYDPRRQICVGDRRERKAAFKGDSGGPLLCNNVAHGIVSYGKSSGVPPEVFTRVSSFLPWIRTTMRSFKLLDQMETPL
Sequence of Cytochrome P450 2D6 (P10635 whole entry): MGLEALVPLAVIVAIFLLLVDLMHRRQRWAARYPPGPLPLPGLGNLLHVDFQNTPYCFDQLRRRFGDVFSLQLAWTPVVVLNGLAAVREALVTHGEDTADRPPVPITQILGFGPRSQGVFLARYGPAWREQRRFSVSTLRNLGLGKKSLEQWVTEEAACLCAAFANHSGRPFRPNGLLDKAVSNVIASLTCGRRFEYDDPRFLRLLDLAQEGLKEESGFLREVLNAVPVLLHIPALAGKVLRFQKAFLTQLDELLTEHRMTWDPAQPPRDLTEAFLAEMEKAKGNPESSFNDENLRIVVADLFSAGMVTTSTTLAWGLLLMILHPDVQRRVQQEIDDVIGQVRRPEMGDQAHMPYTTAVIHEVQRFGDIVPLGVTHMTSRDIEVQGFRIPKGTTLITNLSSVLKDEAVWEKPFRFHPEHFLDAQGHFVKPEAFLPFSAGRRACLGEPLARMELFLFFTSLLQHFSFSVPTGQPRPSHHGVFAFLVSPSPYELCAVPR
Sequence of Tissue-type plasminogen activator (Homo sapiens) (P00750 36-562 limits assumed): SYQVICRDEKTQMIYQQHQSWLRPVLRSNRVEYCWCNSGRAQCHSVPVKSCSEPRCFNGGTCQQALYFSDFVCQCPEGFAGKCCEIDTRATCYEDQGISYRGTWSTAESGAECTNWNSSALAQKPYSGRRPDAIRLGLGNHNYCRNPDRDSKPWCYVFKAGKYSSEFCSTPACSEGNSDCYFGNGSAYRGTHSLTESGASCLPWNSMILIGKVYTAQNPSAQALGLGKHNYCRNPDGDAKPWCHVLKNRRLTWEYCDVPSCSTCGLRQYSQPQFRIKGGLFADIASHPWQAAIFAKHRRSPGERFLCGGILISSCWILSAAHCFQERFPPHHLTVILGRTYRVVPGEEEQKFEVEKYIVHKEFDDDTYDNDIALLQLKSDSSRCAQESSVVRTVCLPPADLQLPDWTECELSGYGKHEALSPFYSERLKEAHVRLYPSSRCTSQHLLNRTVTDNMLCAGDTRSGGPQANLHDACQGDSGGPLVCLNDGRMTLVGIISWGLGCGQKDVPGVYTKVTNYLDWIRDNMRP
Sequence of Amine oxidase [flavin-containing] B (P27338 whole entry): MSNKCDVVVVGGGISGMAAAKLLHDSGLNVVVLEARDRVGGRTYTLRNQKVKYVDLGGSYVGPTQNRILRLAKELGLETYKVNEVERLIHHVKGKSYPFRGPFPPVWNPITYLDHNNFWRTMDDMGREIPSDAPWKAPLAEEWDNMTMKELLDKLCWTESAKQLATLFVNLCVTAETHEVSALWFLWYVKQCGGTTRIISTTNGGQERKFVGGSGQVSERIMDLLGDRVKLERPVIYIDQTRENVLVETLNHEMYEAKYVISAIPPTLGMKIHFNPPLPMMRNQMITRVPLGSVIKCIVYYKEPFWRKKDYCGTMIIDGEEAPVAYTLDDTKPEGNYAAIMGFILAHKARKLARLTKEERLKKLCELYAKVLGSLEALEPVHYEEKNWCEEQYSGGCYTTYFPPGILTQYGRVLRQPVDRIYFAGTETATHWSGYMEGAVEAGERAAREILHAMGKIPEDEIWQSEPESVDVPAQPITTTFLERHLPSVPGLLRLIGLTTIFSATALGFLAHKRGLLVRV
Sequence of Amine oxidase [flavin-containing] A (P21397 whole entry): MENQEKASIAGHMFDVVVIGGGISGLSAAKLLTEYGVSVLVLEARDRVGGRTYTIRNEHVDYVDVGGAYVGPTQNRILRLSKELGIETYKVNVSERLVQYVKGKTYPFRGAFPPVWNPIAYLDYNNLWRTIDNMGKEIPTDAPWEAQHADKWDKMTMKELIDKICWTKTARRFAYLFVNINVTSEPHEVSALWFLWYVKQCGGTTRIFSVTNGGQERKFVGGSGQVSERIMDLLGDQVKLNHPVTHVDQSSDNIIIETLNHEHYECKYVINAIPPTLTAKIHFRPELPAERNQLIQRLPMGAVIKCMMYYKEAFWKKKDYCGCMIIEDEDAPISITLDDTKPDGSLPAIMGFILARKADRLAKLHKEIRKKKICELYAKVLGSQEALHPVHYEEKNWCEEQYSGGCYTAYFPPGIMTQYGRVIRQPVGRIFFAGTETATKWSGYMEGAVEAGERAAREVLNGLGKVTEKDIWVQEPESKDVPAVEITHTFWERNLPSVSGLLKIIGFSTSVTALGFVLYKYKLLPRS
Sequence of Plasminogen (Homo sapiens) (P00747 97-580 limits assumed): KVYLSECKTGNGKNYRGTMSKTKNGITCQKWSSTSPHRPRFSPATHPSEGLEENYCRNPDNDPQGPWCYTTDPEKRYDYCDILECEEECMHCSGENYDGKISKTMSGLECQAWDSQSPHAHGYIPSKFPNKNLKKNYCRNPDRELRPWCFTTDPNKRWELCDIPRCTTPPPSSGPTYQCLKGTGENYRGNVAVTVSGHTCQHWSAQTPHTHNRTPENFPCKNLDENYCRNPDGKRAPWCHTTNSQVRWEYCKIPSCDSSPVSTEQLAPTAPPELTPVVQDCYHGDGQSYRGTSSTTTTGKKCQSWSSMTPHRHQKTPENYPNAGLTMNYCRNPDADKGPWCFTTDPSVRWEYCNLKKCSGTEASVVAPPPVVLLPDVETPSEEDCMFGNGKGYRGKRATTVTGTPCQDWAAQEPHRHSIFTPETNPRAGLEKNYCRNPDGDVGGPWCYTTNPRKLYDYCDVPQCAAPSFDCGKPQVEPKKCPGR
Sequence of Plasminogen (Homo sapiens) (P00747 581-810 limits assumed): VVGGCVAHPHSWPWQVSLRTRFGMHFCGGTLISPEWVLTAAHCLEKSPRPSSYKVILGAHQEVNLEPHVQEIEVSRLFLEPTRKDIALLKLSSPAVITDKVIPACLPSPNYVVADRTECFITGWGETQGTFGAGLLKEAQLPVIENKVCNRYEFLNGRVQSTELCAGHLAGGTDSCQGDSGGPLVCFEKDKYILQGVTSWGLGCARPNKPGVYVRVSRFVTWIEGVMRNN
Sequence of Cytochrome P450 2C19 (P33261 whole entry): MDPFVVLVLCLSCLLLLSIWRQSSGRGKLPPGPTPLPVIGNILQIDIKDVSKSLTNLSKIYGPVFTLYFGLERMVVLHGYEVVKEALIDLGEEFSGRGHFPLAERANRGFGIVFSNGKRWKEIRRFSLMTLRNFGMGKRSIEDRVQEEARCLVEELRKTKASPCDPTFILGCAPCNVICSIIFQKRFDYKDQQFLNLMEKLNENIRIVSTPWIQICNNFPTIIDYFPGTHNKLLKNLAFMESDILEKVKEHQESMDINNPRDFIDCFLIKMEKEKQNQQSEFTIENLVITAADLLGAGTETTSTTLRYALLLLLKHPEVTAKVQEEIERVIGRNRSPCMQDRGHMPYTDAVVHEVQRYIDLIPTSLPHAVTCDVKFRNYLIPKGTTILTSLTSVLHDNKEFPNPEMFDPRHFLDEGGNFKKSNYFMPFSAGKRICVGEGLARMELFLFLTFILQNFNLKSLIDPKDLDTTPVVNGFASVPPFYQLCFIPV
Sequence of Cytochrome P450 2C9 (P11712 whole entry): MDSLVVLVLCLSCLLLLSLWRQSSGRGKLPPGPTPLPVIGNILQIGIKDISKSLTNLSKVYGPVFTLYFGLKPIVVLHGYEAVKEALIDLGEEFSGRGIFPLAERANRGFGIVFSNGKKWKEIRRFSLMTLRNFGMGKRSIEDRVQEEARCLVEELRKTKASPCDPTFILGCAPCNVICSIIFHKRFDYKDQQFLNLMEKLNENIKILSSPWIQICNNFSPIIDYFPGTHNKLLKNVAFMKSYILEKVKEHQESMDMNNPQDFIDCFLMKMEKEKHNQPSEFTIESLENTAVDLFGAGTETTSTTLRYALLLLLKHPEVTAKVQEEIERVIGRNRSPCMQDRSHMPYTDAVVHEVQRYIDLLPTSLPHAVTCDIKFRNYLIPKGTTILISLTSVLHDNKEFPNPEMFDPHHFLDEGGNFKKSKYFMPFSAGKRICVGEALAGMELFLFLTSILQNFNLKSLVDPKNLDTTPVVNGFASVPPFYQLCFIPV
Sequence of Coagulation factor VII (Homo sapiens) (P08709 61-212 limits assumed): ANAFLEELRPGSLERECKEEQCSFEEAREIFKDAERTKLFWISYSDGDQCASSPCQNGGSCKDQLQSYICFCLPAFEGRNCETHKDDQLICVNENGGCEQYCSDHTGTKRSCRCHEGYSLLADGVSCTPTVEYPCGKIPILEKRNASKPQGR
Sequence of Coagulation factor VII (Homo sapiens) (P08709 213-466 limits assumed): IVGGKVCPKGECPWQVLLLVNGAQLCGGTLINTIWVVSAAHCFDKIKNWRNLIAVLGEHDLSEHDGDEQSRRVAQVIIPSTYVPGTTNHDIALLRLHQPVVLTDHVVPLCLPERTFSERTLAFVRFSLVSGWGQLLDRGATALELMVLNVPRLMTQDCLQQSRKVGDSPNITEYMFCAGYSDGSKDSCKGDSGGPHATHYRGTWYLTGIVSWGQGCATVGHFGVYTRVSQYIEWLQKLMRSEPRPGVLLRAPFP
Sequence of Neutrophil elastase (Homo sapiens) (P08246 whole entry): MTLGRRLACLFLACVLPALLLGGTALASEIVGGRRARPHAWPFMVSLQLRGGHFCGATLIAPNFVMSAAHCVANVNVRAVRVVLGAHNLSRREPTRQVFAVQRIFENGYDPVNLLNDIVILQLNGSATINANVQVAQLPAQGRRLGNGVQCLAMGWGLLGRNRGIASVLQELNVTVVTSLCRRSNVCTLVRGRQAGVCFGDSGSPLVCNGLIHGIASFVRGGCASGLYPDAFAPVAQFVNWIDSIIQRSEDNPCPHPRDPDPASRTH

SMILES	IC50 [1] [µM]	Ki [1] [µM]	IC50 (Trypsin) [µM]	other results
CC(=O)N1C[C@H](O)C[C@H]1C(=O)NC(CCCNC(=N)N)C(=O)c1nc2ccccc2s1 (some centres not stated)	0.013	0.01		
C/N=C(/N)c1ccc2c(c1)C1(CCN(C(=O)c3ccc(C#Cc4ccccc4)o3)CC1)CO2	0.78		> 50	
NCc1ccc2c(c1)C1(CCN(C(=O)c3ccc(C#Cc4ccc(O)cc4)o3)CC1)CO2	3.2		23	
CS(=O)(=O)N1CC2(CCN(C(=O)c3ccc(C#Cc4ccccc4)o3)CC2)c2cc(CN)ccc21	0.0018	0.0071	> 50	
NCc1ccc2c(c1)C1(CC2)CCN(C(=O)c2ccc(C#Cc3ccccc3)o2)CC1	0.0031		7.7	
CC(=O)N1CC2(CCN(C(=O)c3ccc(C#Cc4ccccc4)o3)CC2)c2cc(CN)ccc21	0.015		> 50	
NCc1ccc2c(c1)C1(CCN(C(=O)c3ccc(CCc4ccccc4)o3)CC1)CO2	0.082		47	
CC(C)(C)c1ccc(C#Cc2ccc(C(=O)N3CCC4(CC3)COc3ccc(CN)cc34)o2)cc1	0.7		13	
NCc1ccc2c(c1)C1(CCN(C(=O)c3ccc(C#Cc4ccccc4)o3)CC1)CN2	0.023		> 50	
NCc1ccc2c(c1)C1(CCN(C(=O)c3ccc(C#Cc4ccccc4)o3)CC1)CN2S(=O)(=O)c1ccccc1	0.0057	0.016	6.7	
N/N=C(\N)c1ccc2c(c1)C1(CCN(C(=O)c3ccc(C#Cc4ccccc4)o3)CC1)CO2	0.059		> 50	
NCc1ccc2c(c1)C1(CCN(C(=O)c3ccc(C#Cc4ccccc4)o3)CC1)CO2.O=C(O)c1ccccc1				Activity (Cavia porcellus [12]): 65%; Activity (Cavia porcellus [13]): 90%; concentration (Plasma): 400 nM; Activity (Cavia porcellus [14]): 20%
Cc1ccc(C#Cc2ccc(C(=O)N3CCC4(CC3)COc3ccc(CN)cc34)o2)cc1	0.0083		13	
NCc1cccc(C2CCN(C(=O)c3ccc(C#Cc4ccccc4F)o3)CC2)c1		0.031		
NCc1ccc2c(c1)C1(CCN(C(=O)c3ccc(-c4ccccc4)o3)CC1)CO2	0.028		8.6	
NCc1cccc(C2CCN(C(=O)c3ccc(C#Cc4ccccc4)o3)CC2)c1		0.0087		
NCc1ccc2c(c1)C1(CCN(C(=O)c3ccc(C#Cc4ccccc4)o3)CC1)CO2 [listing 2 of 2 here]				Activity (Ovis aries [16]): Active; inhibition [17]: < 15%; inhibition [18]: < 15%; inhibition [19]: < 15%; inhibition [20]: < 15%; Activity (Ovis aries [21]): Active; inhibition [22]: < 15%; inhibition [23]: < 30%; inhibition [24]: < 15%; inhibition (Chymase (Homo sapiens)): < 30%; inhibition [25]: < 30%; Activity (Ovis aries [26]): inactive; inhibition [27]: < 15%; inhibition [28]: < 15%; inhibition [29]: < 15%
NCc1ccc2c(c1)C1(CCN(C(=O)c3ccc(Sc4ccccc4)o3)CC1)CO2	0.09		9.1	

The next lines start with results.

IC50 [1] [µM]	Ki [1] [µM]	IC50 (Trypsin) [µM]	SMILES	other results
0.0043	0.003	12	NCc1ccc2c(c1)C1(CCN(C(=O)c3ccc(C#Cc4ccccc4F)o3)CC1)CO2	
0.0052	0.0034	38	NCc1ccc2c(c1)C1(CCN(C(=O)c3ccc(C#Cc4ccccc4Cl)o3)CC1)CO2	
		18	NCc1ccc2c(c1)C1(CCN(C(=O)c3ccc(C#Cc4ccccc4)o3)CC1)CO2 [listing 1 of 2 here]	IC50 (Cytochrome P450 2C19): > 20 µM; bioavailability [2]: 65%; IC50 (Cytochrome P450 1A2): > 20 µM; IC50 (Cytochrome P450 2D6): > 20 µM; Ki (Trypsin): 2.5 µM; IC50 (Cytochrome P450 3A4): > 20 µM; IC50 (Cytochrome P450 2C9): > 20 µM; Cmax [3]: 1100 nM; IC50 [4]: 72 µM; half-life [5]: 7 h; remaining at 1 h [6]: 100%; IC50 [7]: 23 µM; Vd (Canis familiaris): 16 L/kg; Vd (Rattus norvegicus): 17 L/kg; half-life [8]: 27 h; bioavailability [9]: 100%; Cmax [10]: 900 nM; half-life [11]: > 1.67 h; remaining at 0.5 h (monoamine oxidase B): 95%
0.0012	0.004	12	Cc1ccccc1C#Cc1ccc(C(=O)N2CCC3(CC2)COc2ccc(CN)cc23)o1	
0.0045		1.4	N=C(N)c1ccc2c(c1)C1(CCN(C(=O)c3ccc(C#Cc4ccccc4)o3)CC1)CO2	Ratio IC50 (Homo sapiens [15]): 300
0.013		5.5	COc1ccccc1C#Cc1ccc(C(=O)N2CCC3(CC2)COc2ccc(CN)cc23)o1	
		39	NC(=O)c1ccc2c(c1)C1(CCN(C(=O)c3ccc(C#Cc4ccccc4)o3)CC1)CO2	inhibition (Homo sapiens [30]): 29%
